The text below walks through data of ChEMBL document CHEMBL4118054, “Tamarixetin 3-O-β-d-Glucopyranoside from Azadirachta indica Leaves: Gastroprotective Role through Inhibition of Matrix Metalloproteinase-9 Activity in Mice” (J Nat Prod, 2017).

Data set [1] relates to Mus musculus. The experiment in a line: Antiulcerogenic activity in indomethacin-induced gastric ulceration Balb/c mouse model assessed as decrease in visible gastric hemorrhagic lesions in fundic stomach administered orally 30 mins prior to indomethacin challenge measured after 4 hrs. It counts as functional, organism-based.
Data set [2] concerns Mus musculus. Put plainly: Antiulcerogenic activity in indomethacin-induced gastric ulceration Balb/c mouse model assessed as decrease in visible gastric hemorrhagic lesions in fundic stomach by measuring ulcer index at 15 mg/kg, po administered 30 mins prior to indomethacin challenge measured after 4 hrs (reference value: 35 +/- 7.5). It counts as functional.
In data set [3] the test system is Mus musculus. Put plainly: Antiulcerogenic activity in indomethacin-induced gastric ulceration Balb/c mouse model assessed as restoration of intact epithelial layer in stomach at 15 to 25 mg/kg, po administered 30 mins prior to indomethacin challenge measured after 4 hrs by H and E staining based microscopic method. Format: functional, organism-based. The method, boiled down: (§1)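 Same indomethacin model (80 mg/kg b.w. oral, test agent 15 or 25 mg/kg b.w. oral 30 min prior, sacrifice at 4 h). Stomach pieces fixed in 4% paraformaldehyde, paraffin-embedded, ~5 μm sections H&E stained. Damage index scored blind as percentage of the gastric corpus circumference showing hemorrhage or epithelial disruption; submucosal infiltrating cells and epithelial continuity inspected microscopically.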

The test system of data set [4] is Mus musculus. Put plainly: Antiulcerogenic activity in indomethacin-induced gastric ulceration Balb/c mouse model assessed as gastric damage index at 15 mg/kg, po administered 30 mins prior to indomethacin challenge measured after 4 hrs by H and E staining based microscopic method (reference value: 40 +/- 7). It counts as functional. The method, boiled down: as §1

In data set [5] the test system is Mus musculus. The experiment in a line: Antiulcerogenic activity in indomethacin-induced gastric ulceration Balb/c mouse model assessed as gastric damage index at 25 mg/kg, po administered 30 mins prior to indomethacin challenge measured after 4 hrs by H and E staining based microscopic method (reference value: 40 +/- 7). It counts as functional. The method, boiled down: as §1

In data set [6] the test system is Mus musculus. The experiment in a line: Antiulcerogenic activity in indomethacin-induced gastric ulceration Balb/c mouse model assessed as infilteration of inflammatory cells at submucosal layer at 15 to 25 mg/kg, po administered 30 mins prior to indomethacin challenge measured after 4 hrs by H and E staining based microscopic method. Format: functional, organism-based. The method, boiled down:
as §1

For data set [7], the system named is Mus musculus. The experiment in a line: In vivo inhibition of MMP9 in indomethacin-induced gastric ulceration Balb/c mouse model assessed as reduction in indomethacin-induced ProMMP9 activity in gastric tissue administered orally 30 mins prior to indomethacin challenge measured after 4 hrs by gelatin zymographic method. It counts as functional, organism-based. The essentials:
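Gastric tissue from the indomethacin model (test agent orally 15 or 25 mg/kg b.w., 30 min before indomethacin, 4 h) minced at 4 °C in PBS with protease inhibitors, spun 12000g 15 min. PBS extract (70 μg protein/lane, Lowry) run on 8% SDS-PAGE with 1 mg/mL gelatin, nonreducing. Gels washed in 2.5% Triton X-100, incubated 18 h at 37 °C in 40 mM Tris-HCl pH 7.4, 0.2 M NaCl, 10 mM CaCl2, Coomassie stained, densitometry.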

Data set [8] has as its system Mus musculus. Put plainly: Toxicity in indomethacin-induced gastric ulceration Balb/c mouse model assessed as alteration in gastric tissue at 15 to 25 mg/kg, po administered 30 mins prior to indomethacin challenge measured after 4 hrs. It counts as organism-based. Conditions: in vivo.
Data set [9] addresses T1, Matrix metalloproteinase-9 (Homo sapiens, UniProt P14780). The experiment in a line: Inhibition of recombinant human full length MMP9 preincubated for 1 hr followed by gelatin addition measured after 18 hrs by SDS-PAGE analysis. The method, boiled down: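 Full-length recombinant human MMP-9 (~5 μg) incubated 1 h at room temperature with 0−500 μM test agent, then run on nonreducing 8% SDS-PAGE with 1 mg/mL gelatin. Gels washed in 2.5% Triton X-100, incubated 18 h at 37 °C in 40 mM Tris-HCl pH 7.4, 200 mM NaCl, 10 mM CaCl2, Coomassie stained; lysis bands quantified by densitometry against untreated enzyme. IC50 taken from activity change versus concentration, saturation set as 100%.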

Data set [10] has as its target T1, Matrix metalloproteinase-9. The experiment in a line: Binding affinity to human full length MMP9 assessed as decrease in cotton effects of compound up to 500 uM by CD spectral analysis.
Data set [11] addresses T1, Matrix metalloproteinase-9. The experiment in a line: Binding affinity to human full length MMP9 by CD spectral analysis. The essentials: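 Near-UV/visible CD spectra (240−700 nm), 1.0 mm quartz cell, under nitrogen at room temperature in aqueous buffer. Ligand held at 100 μM (from 10 mM methanol stock) while MMP-9 varied 0−333 nM. Kd at half-saturation derived from a double-reciprocal plot of Δθ against MMP-9 concentration.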

In data set [12] the test system is Mus musculus. The experiment in a line: Antiulcerogenic activity in indomethacin-induced gastric ulceration Balb/c mouse model assessed as decrease in visible gastric hemorrhagic lesions in fundic stomach by measuring ulcer index at 25 mg/kg, po administered 30 mins prior to indomethacin challenge measured after 4 hrs (reference value: 35 +/- 7.5). Format: functional.

Data set [13] deals with T1, Matrix metalloproteinase-9. Put plainly: Residual activity of recombinant human full length MMP9 at 60 uM preincubated for 1 hr followed by gelatin addition measured after 18 hrs by SDS-PAGE analysis relative to control.
For data set [14], the target named is T1, Matrix metalloproteinase-9. The experiment in a line: Residual activity of recombinant human full length MMP9 at 125 uM preincubated for 1 hr followed by gelatin addition measured after 18 hrs by SDS-PAGE analysis relative to control.
Data set [15] deals with T1, Matrix metalloproteinase-9. The experiment in a line: Residual activity of recombinant human full length MMP9 at 250 uM preincubated for 1 hr followed by gelatin addition measured after 18 hrs by SDS-PAGE analysis relative to control.

The IC50 is the point on the concentration scale where inhibition reaches its midpoint. The Kd is the equilibrium constant for the complex coming apart. A high value points to lower affinity. In general, residual activity refers to the activity still measured, relative to the control.

Calls of active or inactive are those of the source. The calls are words filed in the database; no cut-off is given here.

T1 sequence (P14780 whole entry): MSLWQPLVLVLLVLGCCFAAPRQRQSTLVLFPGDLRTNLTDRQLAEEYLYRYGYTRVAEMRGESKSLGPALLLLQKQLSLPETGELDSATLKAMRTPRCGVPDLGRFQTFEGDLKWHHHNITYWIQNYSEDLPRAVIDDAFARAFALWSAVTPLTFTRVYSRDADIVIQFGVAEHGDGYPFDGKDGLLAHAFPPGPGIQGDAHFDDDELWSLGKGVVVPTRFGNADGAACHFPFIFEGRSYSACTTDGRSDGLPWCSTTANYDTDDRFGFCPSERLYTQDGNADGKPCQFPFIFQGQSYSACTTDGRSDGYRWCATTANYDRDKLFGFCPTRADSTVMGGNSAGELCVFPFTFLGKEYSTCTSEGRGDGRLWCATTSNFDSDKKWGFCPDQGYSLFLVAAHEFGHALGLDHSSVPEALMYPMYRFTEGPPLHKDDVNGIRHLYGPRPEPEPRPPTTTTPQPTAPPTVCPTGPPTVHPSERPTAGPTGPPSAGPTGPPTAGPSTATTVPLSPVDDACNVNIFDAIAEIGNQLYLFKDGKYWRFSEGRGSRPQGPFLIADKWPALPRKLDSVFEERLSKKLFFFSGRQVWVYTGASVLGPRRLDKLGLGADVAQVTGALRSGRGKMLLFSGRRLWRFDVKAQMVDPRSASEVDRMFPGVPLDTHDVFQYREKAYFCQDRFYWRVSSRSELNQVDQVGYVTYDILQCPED

On to `COc1ccc(-c2oc3cc(O)cc(O)c3c(=O)c2O[C@@H]2O[C@H](CO)[C@@H](O)[C@H](O)[C@H]2O)cc1O`, for which the Activity result was “Dose-dependent effect” in the data set on Mus musculus [1] and “Non-Toxic” with Mus musculus [8]. The values for the UI in the data set on Mus musculus [2] and with Mus musculus [12] were 8 and 5, respectively. Moreover, the outcome (in the data set on Mus musculus [3]; in the data set with Mus musculus [6]; in data set [10]) was Active. Besides, the Activity_index is given as 10 in the data set with Mus musculus [4] and 5 in the data set on Mus musculus [5]. Besides, the inhibition result (with Mus musculus [7]; in [9]) was “Dose-dependent effect” throughout. Moreover, the IC50 in data set [9] turned out to be 50 µM. The Kd in data set [11] was 0.1 µM. Also, the residual activity in [13] worked out at 60%; in [14], 45%; in data set [15], 40%.
